Screening data as filed in PubChem BioAssay.
Rows were chosen to be rich in hits. Some 4.6% of all compounds tested hit in one or more screens of this group.
TAAR1 antag – human TAAR1 antagonists, primary screen, Fluo-8 calcium fluorescence, CHO RD-HGA16 cells; Trace amine-associated receptor 1 (Homo sapiens), Q96RJ0; antagonist; inhibition, % at 3 µM; actives 1.5% (n = 360,000); AID 624466, 2012;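 active = inhibition above a per-plate cutoff, the mean inhibition of test compounds on that plate plus 3 SD, cut at about 49% in these data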
Target sequence (Q96RJ0 whole entry, looked up): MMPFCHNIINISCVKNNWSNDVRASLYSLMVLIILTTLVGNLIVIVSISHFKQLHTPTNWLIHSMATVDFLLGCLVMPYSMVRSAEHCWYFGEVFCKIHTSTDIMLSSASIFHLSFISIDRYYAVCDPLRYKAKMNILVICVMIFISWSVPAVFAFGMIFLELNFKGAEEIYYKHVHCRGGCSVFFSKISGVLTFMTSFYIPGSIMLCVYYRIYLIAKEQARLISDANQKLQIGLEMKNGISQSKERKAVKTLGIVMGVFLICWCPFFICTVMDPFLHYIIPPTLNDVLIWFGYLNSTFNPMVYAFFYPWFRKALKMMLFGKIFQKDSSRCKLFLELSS
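Test system – hTAAR1-expressing CHO RD-HGA16 cells, Gα16-coupled · Reagent – β-PEA at EC80 concentration, post-compound challenge · Compound dosing – 3 µM, single point · Timing – 140 s kinetic read after compound, 140 s after agonist · Detection – Fluo-8 intracellular calcium dye fluorescence, real-time kinetic reads · Control set – DMSO and EC80 PEA controls · Repeats – n of 1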
OX1R antag-1 – antagonists of human orexin 1 receptor (OX1R); Orexin/Hypocretin receptor type 1 (Homo sapiens), O43613; OX1R-expressing cells, FRET antagonist read-out; inhibition, % at 6.6 µM; actives 1.8% (n = 330,000); AID 485270, 2010; in the data active = inhibition mostly above about 38%, no sharp cut-off; inactive = mostly below about 40%
GPR7 antag – GPR7 receptor antagonists, primary screen, cell-based, fluorescence, single concentration. actives 1.1% (n = 290,000). Neuropeptides B/W receptor type 1 (Homo sapiens), P48145. inhibition, % at 4.4 µM. GPR7-expressing cells, fluorescence antagonist assay. AID 1861, 2009; in the data active = inhibition above about 16%, passing the limit was not always enough;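 note: cells stimulated with the agonist NPW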
Target sequence (P48145 whole entry, looked up): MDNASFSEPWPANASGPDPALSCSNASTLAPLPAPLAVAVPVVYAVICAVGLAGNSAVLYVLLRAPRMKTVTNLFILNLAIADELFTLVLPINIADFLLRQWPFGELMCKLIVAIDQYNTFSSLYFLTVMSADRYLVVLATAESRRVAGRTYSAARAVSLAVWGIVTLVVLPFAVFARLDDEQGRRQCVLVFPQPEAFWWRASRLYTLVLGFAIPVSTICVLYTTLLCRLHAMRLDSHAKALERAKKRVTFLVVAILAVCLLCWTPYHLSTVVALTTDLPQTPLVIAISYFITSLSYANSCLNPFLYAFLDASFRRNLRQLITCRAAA
TAAR1 ag – human TAAR1 agonists, primary screen, Fluo-8 calcium fluorescence, CHO RD-HGA16 cells; vehicle wells 0%, saturating PEA agonist 100%; activation, % at 3 µM; actives 0.99% (n = 360,000);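 active = activation above the mean activation of all test compounds in the run plus 3 SD, cut at about 38% in these data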
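Assay system: CHO-derived RD-HGA16 cells with stable Gα16 and human TAAR1; timing: 17-24 h seeding, 75 min 37 °C dye, 30 min RT; read-out: % activation from peak over basal fluorescence ratio, DMSO-to-PEA scaled; measured by: kinetic Fluo-8 calcium fluorescence; benchmarks: low control DMSO, high control PEA (EC100); doses: 3 µM single concentration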
OX1R antag-2 – OX1R (HCRTR1) antagonists, primary screen, fluorescence, CHO/OX1R cells, Fluo-8 calcium, orexin A; actives 0.43% (n = 330,000); Fluo-8 calcium fluorescence; Orexin/Hypocretin receptor type 1 (Homo sapiens), O43613; inhibition, % at 5 µM; AID 434989, 2010;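 active = inhibition above its plate's threshold, mean inhibition of all tested compounds on the plate plus 3 SD, cut at about 37% in these data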
CHO parental Ca – ATP-evoked calcium signal inhibitors, parental CHO, primary screen, counter-screen for OX1R antagonist project, cell-based, fluorescence, Fluo-8 calcium dye; actives 0.63% (n = 330,000); parental CHO-K1, ATP-induced calcium, Fluo-8 fluorescence; inhibition, % at 5.6 µM;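 active = inhibition above that plate's mean sample inhibition plus 3 SD, cut at about 26% in these data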
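material = parental CHO cells | also added = ATP as calcium-mobilizing challenge | dosing = single point at 5.6 µM | detection = intracellular calcium via Fluo-8 no-wash fluorescent dye | read-out = % inhibition | benchmarks = low control ATP plus DMSO, high control DMSO only | repeats = one well per compound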
Hits are given with their value; – = inactive; · = no result given.

SMILES | TAAR1 antag | OX1R antag-1 | GPR7 antag | TAAR1 ag | OX1R antag-2 | CHO parental Ca
COc1ccc(C2=NOC(Cn3nc(C(=O)NCc4cccc(C(F)(F)F)c4)cc3-c3ccccc3)C2)cc1 (configuration not stated) | 55 | – | · | – | – | –
COc1ccc(F)cc1C(=O)C1CCCN(Cc2cccn2-c2ccccn2)C1 (configuration not stated) | – | – | 19 | – | – | –
Cc1nn(-c2ccccc2)c(C)c1NC(=O)COC(=O)/C=C/c1ccccc1 | 60.0 | – | · | – | – | –
CCOC(=O)c1sc(NC(=O)c2sccc2C)cc1C | – | 42.0 | – | – | – | –
CCOC(=O)[C@]12CCCC=C1N(Cc1ccccc1)C(=O)[C@H](CC(=O)NCCCOC)C2 | – | · | · | – | · | ·
Cc1ccccc1OCCCCn1cnc2ccccc21 | – | – | – | – | – | 50
Cc1cc(SCC(=O)N(C)C2CCCCC2)nc2ccccc12 | – | 36 | · | – | – | –
OC(c1ccc(F)c(F)c1)c1nc(-c2ccccc2)cs1 (configuration not stated) | – | · | · | – | · | ·
CSc1nc(O)c(N=Nc2ccc(F)cc2F)c(=O)[nH]1 | – | 45.1 | – | – | – | –
COc1ccc(/C=C2\SC(=O)N(CCNC(=O)Cc3coc4cc(C)ccc34)C2=O)cc1OC | – | 54 | – | – | – | –
O=C(CSCc1cccc(Br)c1)N/N=C/c1ccc2c(c1)OCO2 | – | 63.2 | – | – | – | –
CCN(CC)c1ccc(/C=N/NC(=O)OC)c(O)c1 | – | – | – | – | – | –
Cc1cccc(C)c1OCc1nnc(SCC(=O)O)n1-c1c(C)cccc1C | – | · | · | – | · | ·
O=C(CN1C(=O)/C(=C/c2ccccc2)Sc2ccccc21)NCCCN1CCOCC1 | – | – | – | – | – | –
COc1ccc(CN(C)CC(O)COc2ccc(-c3ccccc3)cc2)cc1OC (configuration not stated) | – | – | – | – | – | –
O=C(COC(=O)C1CC2CCCC(C1)C2=O)Nc1ccc(Cl)cn1 (configuration not stated) | – | – | · | – | – | –
COc1ccccc1N(CC(=O)NCCSCc1ccccc1)S(=O)(=O)c1ccccc1 | 65.2 | · | · | – | · | ·
O=C(O)c1ccc(C(=O)c2ccc3c(c2)C(=O)N(Cc2ccco2)C3=O)cc1 | – | 50 | – | – | – | –
CCc1c(C2(O)CCCCC2)[nH]c2cc(C(F)(F)F)ccc12 | · | 64 | – | · | 45 | –
COc1ccc(CN(C)S(=O)(=O)c2nnc(NC(=O)c3cccc(F)c3)s2)cc1OC | – | 43.3 | – | – | – | –
O=C(NNC(=S)NC(=O)c1ccccc1[N+](=O)[O-])c1ccccc1[N+](=O)[O-] | – | – | – | – | – | –
O=C(NCc1cc(C(F)(F)F)ccc1Cl)c1cccc2c1C(=O)c1ccc(N3CCC(N4CCCCC4)CC3)cc1S2(=O)=O | 59 | · | · | – | · | ·
CN(C)C1=NC[C@H](Cc2ccccc2)N1CC1CCCCCC1 | – | – | · | – | – | –
COc1c(OC(C)=O)c(=O)n2c3ccccc3c3ccnc1c32 | – | 52 | · | – | – | –
COc1ccc2nc(N3CCC(C)CC3)c(C#N)cc2c1 | – | 58 | – | – | – | –
SMILES | TAAR1 antag | OX1R antag-1 | GPR7 antag | TAAR1 ag | OX1R antag-2 | CHO parental Ca
O=C(C[C@H]1CC[C@@H]2[C@H](COC[C@@H](O)CN2Cc2ccc(Cl)cc2)O1)NCCc1ccccc1 | – | · | · | – | · | ·
CCOC(=O)[C@]12CCC=C1N(CCC1=CCCCC1)C(=O)[C@H](CC(=O)NCc1cccc3ccccc13)C2 | – | · | · | – | · | ·
COc1ccc(O)c(C(=O)CC(=O)c2ccccc2)c1 | · | – | – | · | – | –
Cc1ccc2oc(=O)c3cc(C(=O)N4CCN(C(=O)c5ccco5)CC4)sc3c2c1 | · | – | – | · | – | –
O=C(CN1C(=O)c2cccc3cccc(c23)C1=O)NCCCO | – | 57 | – | – | – | –
O=C(COC(=O)c1ccccc1NC(=O)c1ccco1)Nc1ccc2c(c1)OCO2 | – | 71.9 | – | – | – | –
Cc1cccc(N=Nc2ccc(O)c3ncccc23)c1 | 76.4 | – | – | – | 47.8 | 67.7
Cc1ccc(-c2nc3cccnc3o2)cc1NC(=O)COc1ccc(C(C)(C)C)cc1 | 68.6 | – | – | – | – | 40.0
Cc1c(NC(=O)CN2C(=O)c3ccccc3C2=O)c(=O)n(-c2ccccc2)n1C | – | – | – | – | – | –
CCOC(=O)/C=c1\s/c(=C(\C#N)C(N)=O)n(-c2ccccc2)c1=O | – | 57 | – | – | – | –
NC1=Nc2cccc3cccc1c23 | – | 71.0 | – | – | – | –
COc1cc(CNCCc2c[nH]c3ccccc23)ccc1OCc1ccccc1F | – | – | – | – | – | –
N#CC(C#N)=C1c2cc(S(=O)(=O)NCCO)ccc2-c2ccc(S(=O)(=O)NCCO)cc21 | – | 69 | – | – | – | –
CC(=O)c1sc2nc(C)cc(C)c2c1N | – | – | – | – | – | –
C#Cc1cccc(Nc2nc(NCc3ccccc3OC)nc3ccsc23)c1 | 52 | · | · | – | · | ·
COc1ccc(-c2ccc3nnc(SCC(=O)N4CCCC4)n3n2)cc1 | – | 55.0 | · | – | – | –
Nc1[nH]c(C(=O)c2ccc(Br)cc2)c(-c2c(F)cccc2F)c1C(=O)NCCc1c[nH]c2ccccc12 | – | · | · | – | · | ·
O=C(O)c1ccc2c(c1)S(=O)(=O)c1ccccc1C2=O | · | · | – | · | · | ·
COC(=O)[C@]12CCCCC=C1N(Cc1ccc3c(c1)OCO3)C(=O)[C@H](CC(=O)N1CCC(c3ccccc3)CC1)C2 | 56 | · | · | – | · | ·
Cc1ccc(Oc2nnc(-c3cccs3)c3ccccc23)cc1C | – | – | – | – | – | 40.3
Cc1ccccc1C(=O)N[C@@H](Cc1cccnc1)C(=O)N1CCC[C@H]1C(=O)NC1CCCC1 | – | · | · | – | · | ·
COc1cccc(CNC(=O)[C@H]2CCCN2C(=O)C2CCCN2C(=O)c2ccc(OC)c(F)c2)c1 (some centres not stated) | – | · | · | – | · | ·
O=C(/C=C/c1cccc(Cl)c1)NCCc1ccccc1 | – | – | – | – | – | –
CCOC(=O)c1sc(NC(=O)Nc2ccc(Cl)cc2)nc1C | – | – | – | – | – | 42.9
CC(=O)Nc1ccc(S(=O)(=O)N2CCNC(=O)C2)cc1 | – | – | · | – | – | –
COc1ccc(-c2csc(C(NC(C)=O)c3ccc(F)c(F)c3)n2)cn1 (configuration not stated) | – | · | · | – | · | ·
